# According to ChEMBL document CHEMBL1154352, “Toll-like receptor 7 selective synthetic oligoribonucleotide agonists: synthesis and structure-activity relationship studies” (J Med Chem, 2009):
# Assays:
# Homo sapiens = organism: Homo sapiens; assay: Ratio of human TLR7 activity to human TLR8 activity
# Outline: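 TLR7/TLR8 ratio computed from fold NF-κB (SEAP reporter) activation in HEK293 cells stably expressing human TLR7 versus TLR8, compounds at 50 μg/mL, 18 h exposure; representative of three independent experiments.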
# [1] = target: T1, Toll-like receptor 7 (Homo sapiens) (UniProt Q9NYK1); assay: Activation of human TLR7 expressed in HEK293XL assessed as fold induction of NF-kappaB activity at 50 ug/ml after 18 hrs by reporter gene assay relative to control
# T1 sequence (whole entry): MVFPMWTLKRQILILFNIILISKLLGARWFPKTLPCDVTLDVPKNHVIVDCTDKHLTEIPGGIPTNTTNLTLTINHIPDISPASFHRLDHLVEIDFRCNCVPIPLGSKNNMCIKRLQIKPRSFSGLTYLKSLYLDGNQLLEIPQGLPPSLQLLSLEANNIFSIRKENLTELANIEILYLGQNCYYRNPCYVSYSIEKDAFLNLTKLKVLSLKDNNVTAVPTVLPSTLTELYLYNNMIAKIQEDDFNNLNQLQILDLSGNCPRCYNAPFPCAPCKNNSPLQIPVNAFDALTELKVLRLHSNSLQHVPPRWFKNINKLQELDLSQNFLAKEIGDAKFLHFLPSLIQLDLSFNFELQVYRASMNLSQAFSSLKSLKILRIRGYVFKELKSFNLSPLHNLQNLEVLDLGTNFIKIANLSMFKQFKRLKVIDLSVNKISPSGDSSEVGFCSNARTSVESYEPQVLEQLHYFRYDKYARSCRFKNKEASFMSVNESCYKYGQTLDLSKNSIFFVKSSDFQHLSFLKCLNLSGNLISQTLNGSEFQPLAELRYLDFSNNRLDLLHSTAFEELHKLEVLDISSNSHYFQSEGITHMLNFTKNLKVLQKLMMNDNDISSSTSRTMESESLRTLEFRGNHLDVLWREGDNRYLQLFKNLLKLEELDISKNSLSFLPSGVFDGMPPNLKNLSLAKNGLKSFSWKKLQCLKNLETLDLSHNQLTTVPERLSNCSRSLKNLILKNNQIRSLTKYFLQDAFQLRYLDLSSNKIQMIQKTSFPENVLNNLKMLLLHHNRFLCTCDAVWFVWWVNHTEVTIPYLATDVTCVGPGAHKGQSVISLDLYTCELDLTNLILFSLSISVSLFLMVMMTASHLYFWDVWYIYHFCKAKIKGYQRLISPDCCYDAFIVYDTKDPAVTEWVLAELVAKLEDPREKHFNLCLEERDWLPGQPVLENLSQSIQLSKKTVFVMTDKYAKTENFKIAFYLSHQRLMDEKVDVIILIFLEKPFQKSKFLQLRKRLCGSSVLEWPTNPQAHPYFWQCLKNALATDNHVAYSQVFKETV
# Outline: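 HEK293 cells stably expressing human TLR7 or TLR8, transiently transfected with SEAP reporter plasmid; medium replaced, SIMRA compounds added, 18 h incubation. Supernatant SEAP measured by QuantiBlue; expressed as fold increase in NF-κB activity over PBS control. Tabulated data at 50 μg/mL, representative of three independent experiments.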
Ratio (Homo sapiens),fold change (FC) [1],SMILES
12.9,23.3,Nc1ccn([C@@H]2O[C@H](COP(=O)(S)O[C@H]3[C@@H](O)[C@H](n4ccc(N)nc4=O)O[C@@H]3COP(=O)(S)O[C@H]3[C@@H](O)[C@H](n4cnc5c(N)ncnc54)O[C@@H]3COP(=O)(S)O[C@H]3[C@@H](O)[C@H](n4ccc5c(=O)[nH]c(N)nc54)O[C@@H]3COP(=O)(S)O[C@H]3[C@@H](O)[C@H](n4ccc(=O)[nH]c4=O)O[C@@H]3COP(=O)(S)O[C@H]3[C@@H](O)[C@H](n4ccc(=O)[nH]c4=O)O[C@@H]3COP(=O)(S)O[C@H]3[C@@H](O)[C@H](n4ccc(N)nc4=O)O[C@@H]3COP(=O)(S)O[C@H]3[C@@H](O)[C@H](n4cnc5c(N)ncnc54)O[C@@H]3CO)[C@@H](OP(=O)(S)OC[C@H]3O[C@@H](n4ccc(=O)[nH]c4=O)[C@H](O)[C@@H]3OP(=O)(S)OC[C@H]3O[C@@H](n4ccc(=O)[nH]c4=O)[C@H](O)[C@@H]3OP(=O)(S)OC[C@H]3O[C@@H](n4ccc(=O)[nH]c4=O)[C@H](O)[C@@H]3OP(=O)(S)OCC(O)COP(=O)(S)O[C@H]3[C@@H](O)[C@H](n4ccc(=O)[nH]c4=O)O[C@@H]3COP(=O)(S)O[C@H]3[C@@H](O)[C@H](n4ccc(=O)[nH]c4=O)O[C@@H]3COP(=O)(S)O[C@H]3[C@@H](O)[C@H](n4ccc(=O)[nH]c4=O)O[C@@H]3COP(=O)(S)O[C@H]3[C@@H](O)[C@H](n4ccc(N)nc4=O)O[C@@H]3COP(=O)(S)O[C@H]3[C@@H](O)[C@H](n4ccc(N)nc4=O)O[C@@H]3COP(=O)(S)O[C@H]3[C@@H](O)[C@H](n4cnc5c(N)ncnc54)O[C@@H]3COP(=O)(S)O[C@H]3[C@@H](O)[C@H](n4ccc5c(=O)[nH]c(N)nc54)O[C@@H]3COP(=O)(S)O[C@H]3[C@@H](O)[C@H](n4ccc(=O)[nH]c4=O)O[C@@H]3COP(=O)(S)O[C@H]3[C@@H](O)[C@H](n4ccc(=O)[nH]c4=O)O[C@@H]3COP(=O)(S)O[C@H]3[C@@H](O)[C@H](n4ccc(N)nc4=O)O[C@@H]3COP(=O)(S)O[C@H]3[C@@H](O)[C@H](n4cnc5c(N)ncnc54)O[C@@H]3CO)[C@H]2O)c(=O)n1 (stereo partly drawn)
15.6,25,Nc1ccn([C@@H]2O[C@H](COP(=O)(S)O[C@H]3[C@@H](O)[C@H](n4ccc5c(=O)[nH]c(N)nc54)O[C@@H]3COP(=O)(S)O[C@H]3[C@@H](O)[C@H](n4cnc5c(N)ncnc54)O[C@@H]3COP(=O)(S)O[C@H]3[C@@H](O)[C@H](n4cnc5c(N)ncnc54)O[C@@H]3COP(=O)(S)O[C@H]3[C@@H](O)[C@H](n4ccc5c(=O)[nH]c(N)nc54)O[C@@H]3COP(=O)(S)O[C@H]3[C@@H](O)[C@H](n4ccc(=O)[nH]c4=O)O[C@@H]3COP(=O)(S)O[C@H]3[C@@H](O)[C@H](n4ccc(=O)[nH]c4=O)O[C@@H]3COP(=O)(S)O[C@H]3[C@@H](O)[C@H](n4cnc5c(N)ncnc54)O[C@@H]3COP(=O)(S)O[C@H]3[C@@H](O)[C@H](n4cnc5c(N)ncnc54)O[C@@H]3CO)[C@@H](OP(=O)(S)OC[C@H]3O[C@@H](n4ccc(=O)[nH]c4=O)[C@H](O)[C@@H]3OP(=O)(S)OC[C@H]3O[C@@H](n4ccc(=O)[nH]c4=O)[C@H](O)[C@@H]3OP(=O)(S)OCC(O)COP(=O)(S)O[C@H]3[C@@H](O)[C@H](n4ccc(=O)[nH]c4=O)O[C@@H]3COP(=O)(S)O[C@H]3[C@@H](O)[C@H](n4ccc(=O)[nH]c4=O)O[C@@H]3COP(=O)(S)O[C@H]3[C@@H](O)[C@H](n4ccc(N)nc4=O)O[C@@H]3COP(=O)(S)O[C@H]3[C@@H](O)[C@H](n4ccc5c(=O)[nH]c(N)nc54)O[C@@H]3COP(=O)(S)O[C@H]3[C@@H](O)[C@H](n4cnc5c(N)ncnc54)O[C@@H]3COP(=O)(S)O[C@H]3[C@@H](O)[C@H](n4cnc5c(N)ncnc54)O[C@@H]3COP(=O)(S)O[C@H]3[C@@H](O)[C@H](n4ccc5c(=O)[nH]c(N)nc54)O[C@@H]3COP(=O)(S)O[C@H]3[C@@H](O)[C@H](n4ccc(=O)[nH]c4=O)O[C@@H]3COP(=O)(S)O[C@H]3[C@@H](O)[C@H](n4ccc(=O)[nH]c4=O)O[C@@H]3COP(=O)(S)O[C@H]3[C@@H](O)[C@H](n4cnc5c(N)ncnc54)O[C@@H]3COP(=O)(S)O[C@H]3[C@@H](O)[C@H](n4cnc5c(N)ncnc54)O[C@@H]3CO)[C@H]2O)c(=O)n1 (stereo partly drawn)
7,16.8,Nc1ccn([C@@H]2O[C@H](COP(=O)(S)O[C@H]3[C@@H](O)[C@H](n4cnc5c(N)ncnc54)O[C@@H]3CO)[C@@H](OP(=O)(S)OC[C@H]3O[C@@H](n4ccc(=O)[nH]c4=O)[C@H](O)[C@@H]3OP(=O)(S)OC[C@H]3O[C@@H](n4ccc5c(=O)[nH]c(N)nc54)[C@H](O)[C@@H]3OP(=O)(S)OC[C@H]3O[C@@H](n4cnc5c(N)ncnc54)[C@H](O)[C@@H]3OP(=O)(S)OC[C@H]3O[C@@H](n4ccc5c(=O)[nH]c(N)nc54)[C@H](O)[C@@H]3OP(=O)(S)OC[C@H]3O[C@@H](n4cnc5c(N)ncnc54)[C@H](O)[C@@H]3OP(=O)(S)OC[C@H]3O[C@@H](n4ccc5c(=O)[nH]c(N)nc54)[C@H](O)[C@@H]3OP(=O)(S)OC[C@H]3O[C@@H](n4ccc(N)nc4=O)[C@H](O)[C@@H]3OP(=O)(S)OC[C@H]3O[C@@H](n4ccc(=O)[nH]c4=O)[C@H](O)[C@@H]3OP(=O)(S)OC[C@H]3O[C@@H](n4ccc(=O)[nH]c4=O)[C@H](O)[C@@H]3OP(=O)(S)OCC(O)COP(=O)(S)O[C@H]3[C@@H](O)[C@H](n4ccc(=O)[nH]c4=O)O[C@@H]3COP(=O)(S)O[C@H]3[C@@H](O)[C@H](n4ccc(=O)[nH]c4=O)O[C@@H]3COP(=O)(S)O[C@H]3[C@@H](O)[C@H](n4ccc(N)nc4=O)O[C@@H]3COP(=O)(S)O[C@H]3[C@@H](O)[C@H](n4ccc5c(=O)[nH]c(N)nc54)O[C@@H]3COP(=O)(S)O[C@H]3[C@@H](O)[C@H](n4cnc5c(N)ncnc54)O[C@@H]3COP(=O)(S)O[C@H]3[C@@H](O)[C@H](n4ccc5c(=O)[nH]c(N)nc54)O[C@@H]3COP(=O)(S)O[C@H]3[C@@H](O)[C@H](n4cnc5c(N)nc(N)nc54)O[C@@H]3COP(=O)(S)O[C@H]3[C@@H](O)[C@H](n4ccc5c(=O)[nH]c(N)nc54)O[C@@H]3COP(=O)(S)O[C@H]3[C@@H](O)[C@H](n4ccc(=O)[nH]c4=O)O[C@@H]3COP(=O)(S)O[C@H]3[C@@H](O)[C@H](n4ccc(N)nc4=O)O[C@@H]3COP(=O)(S)O[C@H]3[C@@H](O)[C@H](n4cnc5c(N)ncnc54)O[C@@H]3CO)[C@H]2O)c(=O)n1 (stereo partly drawn)
29.5,29.5,Nc1ccn([C@@H]2O[C@H](COP(=O)(S)O[C@H]3[C@@H](O)[C@H](n4cnc5c(N)ncnc54)O[C@@H]3COP(=O)(S)O[C@H]3[C@@H](O)[C@H](n4cnc5c(N)ncnc54)O[C@@H]3CO)[C@@H](OP(=O)(S)OC[C@H]3O[C@@H](n4ccc(=O)[nH]c4=O)[C@H](O)[C@@H]3OP(=O)(S)OC[C@H]3O[C@@H](n4ccc5c(=O)[nH]c(N)nc54)[C@H](O)[C@@H]3OP(=O)(S)OC[C@H]3O[C@@H](n4cnc5c(N)ncnc54)[C@H](O)[C@@H]3OP(=O)(S)OC[C@H]3O[C@@H](n4cnc5c(N)ncnc54)[C@H](O)[C@@H]3OP(=O)(S)OC[C@H]3O[C@@H](n4ccc5c(=O)[nH]c(N)nc54)[C@H](O)[C@@H]3OP(=O)(S)OC[C@H]3O[C@@H](n4ccc(N)nc4=O)[C@H](O)[C@@H]3OP(=O)(S)OC[C@H]3O[C@@H](n4ccc(=O)[nH]c4=O)[C@H](O)[C@@H]3OP(=O)(S)OC[C@H]3O[C@@H](n4ccc(=O)[nH]c4=O)[C@H](O)[C@@H]3OP(=O)(S)OCC(O)COP(=O)(S)O[C@H]3[C@@H](O)[C@H](n4ccc(=O)[nH]c4=O)O[C@@H]3COP(=O)(S)O[C@H]3[C@@H](O)[C@H](n4ccc(=O)[nH]c4=O)O[C@@H]3COP(=O)(S)O[C@H]3[C@@H](O)[C@H](n4ccc(N)nc4=O)O[C@@H]3COP(=O)(S)O[C@H]3[C@@H](O)[C@H](n4ccc5c(=O)[nH]c(N)nc54)O[C@@H]3COP(=O)(S)O[C@H]3[C@@H](O)[C@H](n4cnc5c(N)ncnc54)O[C@@H]3COP(=O)(S)O[C@H]3[C@@H](O)[C@H](n4cnc5c(N)ncnc54)O[C@@H]3COP(=O)(S)O[C@H]3[C@@H](O)[C@H](n4ccc5c(=O)[nH]c(N)nc54)O[C@@H]3COP(=O)(S)O[C@H]3[C@@H](O)[C@H](n4ccc(=O)[nH]c4=O)O[C@@H]3COP(=O)(S)O[C@H]3[C@@H](O)[C@H](n4ccc(N)nc4=O)O[C@@H]3COP(=O)(S)O[C@H]3[C@@H](O)[C@H](n4cnc5c(N)ncnc54)O[C@@H]3COP(=O)(S)O[C@H]3[C@@H](O)[C@H](n4cnc5c(N)ncnc54)O[C@@H]3CO)[C@H]2O)c(=O)n1 (stereo partly drawn)
